pIC50: −log10 of the molar value. Calls of active or inactive are those of the source. The calls are words filed in the database; no cut-off is given here.
What was measured:
Influenza A virus [1] = assay: (§1) Antiviral activity against Influenza A virus (A/parrot/Ulster/73(H7N1)) infected in human A549 cells assessed as reduction in viral protein expression at 20 uM treated for 1 hr during viral adsorption followed by staining with anti-Flu antibody observed at 24 hrs post infection by In-cell western assay; type: functional, organism-based
Influenza A virus [2] = assay: as §1, with “24 hrs, pdp” for “1 hr during”; type: functional, organism-based
[3] = target: Abl (Tyrosine-protein kinase ABL1) (Homo sapiens, UniProt P00519); assay: Inhibition of human recombinant N terminal His6 tagged Abl (27 to end residue) assessed as residual activity at 5 uM using KKGEAIYAADFA-NH2 as a substrate in the presence of NP-40 incubated for 10 mins by scintillation counting analysis relative to control; settings: probe KKGEAIYAADFA-NH2, read-out: Activity
Abl (Tyrosine-protein kinase ABL1), sequence (P00519 whole entry): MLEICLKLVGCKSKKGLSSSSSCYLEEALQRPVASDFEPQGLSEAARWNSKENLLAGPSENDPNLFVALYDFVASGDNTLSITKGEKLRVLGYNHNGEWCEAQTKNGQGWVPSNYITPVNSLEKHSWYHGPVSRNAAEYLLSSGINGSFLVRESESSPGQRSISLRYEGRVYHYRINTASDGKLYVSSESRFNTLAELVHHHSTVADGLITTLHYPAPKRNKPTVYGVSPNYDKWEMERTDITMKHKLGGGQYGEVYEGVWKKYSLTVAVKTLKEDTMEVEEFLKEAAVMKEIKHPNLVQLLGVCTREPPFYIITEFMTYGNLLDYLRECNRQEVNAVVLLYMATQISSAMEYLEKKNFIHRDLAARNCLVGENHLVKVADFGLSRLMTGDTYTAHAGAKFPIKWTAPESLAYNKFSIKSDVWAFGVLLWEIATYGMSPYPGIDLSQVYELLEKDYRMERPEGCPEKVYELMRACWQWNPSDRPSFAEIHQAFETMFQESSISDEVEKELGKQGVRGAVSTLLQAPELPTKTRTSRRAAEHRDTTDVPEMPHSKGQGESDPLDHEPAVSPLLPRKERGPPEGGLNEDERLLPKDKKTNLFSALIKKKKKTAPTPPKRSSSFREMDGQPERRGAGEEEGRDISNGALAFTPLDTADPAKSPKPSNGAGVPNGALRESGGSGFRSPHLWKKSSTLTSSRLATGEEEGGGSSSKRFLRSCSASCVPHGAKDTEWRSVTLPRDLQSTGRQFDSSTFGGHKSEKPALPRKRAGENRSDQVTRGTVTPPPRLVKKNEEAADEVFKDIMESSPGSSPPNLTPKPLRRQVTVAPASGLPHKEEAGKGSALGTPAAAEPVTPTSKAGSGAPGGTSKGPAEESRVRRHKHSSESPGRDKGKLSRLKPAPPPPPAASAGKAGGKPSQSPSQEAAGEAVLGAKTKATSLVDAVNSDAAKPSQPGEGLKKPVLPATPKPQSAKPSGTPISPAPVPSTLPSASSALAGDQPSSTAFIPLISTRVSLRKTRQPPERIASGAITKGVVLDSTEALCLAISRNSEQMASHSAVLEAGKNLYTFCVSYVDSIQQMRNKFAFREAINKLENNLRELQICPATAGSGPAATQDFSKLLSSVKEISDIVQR
Outline: (§2)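 Compounds at fixed 5 μM; 10–50 ng kinase, substrate and NP-40/BSA per supplementary table, 10 μL at 30 °C for 10 min in low-binding tubes. Reactions spotted on filter, dried, scintillation counted. Mean ± SD of two independent experiments.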

Zika virus = assay: Antiviral activity against Zika virus H/PF/2013 infected in pre-seeded Huh-7 cells assessed as inhibition of viral replication incubated for 72 hrs by immunodetection based plaque reduction assay; type: functional, organism-based; settings: H/PF/2013, Huh-7, 72 h
[4] = target: Fyn (Tyrosine-protein kinase Fyn) (Homo sapiens, UniProt P06241); assay: Inhibition of human recombinant N terminal His6 tagged full length Fyn assessed as residual activity at 5 uM using […] as a substrate in the presence of NP-40 incubated for 10 mins by scintillation counting analysis relative to control; settings: probe […], read-out: Activity; outline: as §2
Fyn (Tyrosine-protein kinase Fyn), sequence (P06241 whole entry): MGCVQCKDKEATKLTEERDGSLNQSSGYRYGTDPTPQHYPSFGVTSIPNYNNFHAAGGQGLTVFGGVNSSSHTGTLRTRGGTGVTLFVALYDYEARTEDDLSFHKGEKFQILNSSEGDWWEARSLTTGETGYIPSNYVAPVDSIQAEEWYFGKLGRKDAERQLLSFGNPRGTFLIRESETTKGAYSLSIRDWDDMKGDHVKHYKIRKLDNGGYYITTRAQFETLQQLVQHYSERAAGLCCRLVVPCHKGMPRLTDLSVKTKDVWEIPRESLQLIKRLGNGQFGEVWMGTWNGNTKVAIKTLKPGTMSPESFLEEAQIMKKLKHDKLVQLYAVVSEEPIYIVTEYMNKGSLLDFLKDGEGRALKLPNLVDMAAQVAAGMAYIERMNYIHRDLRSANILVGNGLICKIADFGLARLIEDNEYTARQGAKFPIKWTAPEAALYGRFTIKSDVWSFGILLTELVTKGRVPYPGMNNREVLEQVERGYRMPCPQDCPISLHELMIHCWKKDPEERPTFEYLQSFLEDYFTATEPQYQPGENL

Calu-3 = assay: Cytotoxicity against human Calu-3 cells infected with SARS-COV-2 by celltiter-glo luminescent cell viability assay; type: cell-based; settings: calu-3
Outline: (§3)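 Compound-exposed cells assessed by CellTiter-Glo luminescence versus DMSO control; CC50 from dose-response.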

Caco-2 = assay: Cytotoxicity against human Caco2 cells infected with SARS-COV-2 assessed as reduction in cell viability by celltiter-glo luminescent cell viability assay; type: cell-based; outline: as §3
Influenza A virus [5] = assay: Antiviral activity against Influenza A Puerto Rico/8/34/H1N1 infected in human A549 cells assessed as inhibition of hemagglutinin expression at 20 uM treated 2 to 6 hrs post infection for 24 hrs followed by infection in fresh monolayer of MDCK cells with supernatant for 24 hrs by time-of-addition assay; type: functional, organism-based; settings: A/Puerto Rico/8/1934(H1N1), time 2-6 hrs
[6] = Selectivity index, ratio of CC50 for human Huh-7 cells to IC50 for Zika virus H/PF/2013 infected in pre-seeded Huh-7 cells assessed as inhibition of viral replication incubated for 72 hrs by immunodetection based secondary yield reduction assay; type: toxicity, cell-based; settings: read-out: Selectivity Index
[7] = Cytotoxicity against human Huh-7 cells infected with SARS-COV-2 assessed as reduction in cell viability by celltiter-glo luminescent cell viability assay; type: cell-based; settings: Huh-7 cells infected with SARS-COV-2; outline: as §3
Influenza A virus [8] = assay: Antiviral activity against Influenza A Puerto Rico/8/34/H1N1 infected in human A549 cells assessed as reduction in viral protein expression at 20 uM pretreated for 2 hrs followed by staining with anti-Flu antibody observed at 24 hrs post infection by In-cell western assay; type: functional, organism-based; settings: A/Puerto Rico/8/1934(H1N1)
dengue virus type 2 = assay: Antiviral activity against Dengue virus serotype 2 New Guinea C infected in pre-seeded Huh-7 cells assessed as inhibition of viral replication incubated for 72 hrs by immunodetection based direct yield reduction assay; type: functional, organism-based; settings: huh-7
[9] = Selectivity index, ratio of CC50 for human Huh-7 cells to IC50 for Zika virus H/PF/2013 infected in pre-seeded Huh-7 cells assessed as inhibition of viral replication incubated for 72 hrs by immunodetection based plaque reduction assay; type: toxicity, cell-based; settings: read-out: Selectivity Index
[10] = Toxicity in human A549 cells assessed as effect on host cell membrane; type: cell-based
Influenza A virus [11] = assay: as §1, with “24 hrs post” for “1 hr during”; type: functional, organism-based
[12] = Inhibition of full length ZIKA virus NS5 RNA dependent RNA polymerase incubated for 10 mins by picogreen staining based fluorescent analysis (Rvb= 1+/-0.2 uM)
[13] = Cytotoxicity against human Huh-7 cells assessed as reduction in cell viability by Celltiter-Glo luminescent cell viability assay; type: cell-based; settings: Huh-7 cells; outline: as §3
[14] = target: PIK3CA (Phosphatidylinositol 4,5-bisphosphate 3-kinase catalytic subunit alpha isoform) (Homo sapiens, UniProt P42336); assay: Inhibition of human full length PIK3CA assessed as residual activity at 5 uM using PI:PS (1:3) as a substrate incubated for 10 mins by scintillation counting analysis relative to control; settings: full length PIK3CA enzyme, probe PI:PS (1:3), read-out: Activity
PIK3CA (Phosphatidylinositol 4,5-bisphosphate 3-kinase catalytic subunit alpha isoform), sequence (P42336 whole entry, canonical isoform): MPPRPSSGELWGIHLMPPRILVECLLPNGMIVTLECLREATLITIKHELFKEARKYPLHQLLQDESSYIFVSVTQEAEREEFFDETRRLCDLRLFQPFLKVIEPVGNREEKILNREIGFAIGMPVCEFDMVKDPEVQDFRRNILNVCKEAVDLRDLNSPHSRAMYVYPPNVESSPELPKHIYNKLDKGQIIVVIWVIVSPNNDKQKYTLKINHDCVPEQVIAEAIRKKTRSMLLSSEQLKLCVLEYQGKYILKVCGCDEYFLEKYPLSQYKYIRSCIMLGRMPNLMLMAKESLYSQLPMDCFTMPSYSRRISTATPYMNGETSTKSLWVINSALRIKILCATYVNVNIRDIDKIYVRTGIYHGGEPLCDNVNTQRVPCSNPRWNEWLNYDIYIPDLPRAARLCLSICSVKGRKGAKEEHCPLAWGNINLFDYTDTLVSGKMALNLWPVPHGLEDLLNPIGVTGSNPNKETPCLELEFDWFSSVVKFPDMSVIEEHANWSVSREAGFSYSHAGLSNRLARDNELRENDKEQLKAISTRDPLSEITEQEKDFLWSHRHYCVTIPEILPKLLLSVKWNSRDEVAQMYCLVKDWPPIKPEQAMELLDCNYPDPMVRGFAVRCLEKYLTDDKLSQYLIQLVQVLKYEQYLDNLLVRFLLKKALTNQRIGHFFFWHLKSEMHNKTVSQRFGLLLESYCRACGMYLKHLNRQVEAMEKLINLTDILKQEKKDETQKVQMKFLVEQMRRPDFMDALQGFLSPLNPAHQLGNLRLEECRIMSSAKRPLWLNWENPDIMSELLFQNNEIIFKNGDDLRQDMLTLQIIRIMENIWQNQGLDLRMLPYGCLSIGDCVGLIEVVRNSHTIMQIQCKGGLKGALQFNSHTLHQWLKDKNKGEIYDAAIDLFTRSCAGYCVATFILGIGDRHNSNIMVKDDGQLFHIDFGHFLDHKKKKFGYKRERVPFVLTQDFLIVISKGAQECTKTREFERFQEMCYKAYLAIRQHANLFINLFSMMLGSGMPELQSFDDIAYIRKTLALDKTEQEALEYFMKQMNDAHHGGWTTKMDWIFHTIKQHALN
Outline: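 Radiometric kinase reaction with 10–50 ng enzyme and compound fixed at 5 μM, 10 μL at 30 °C for 10 min. Reactions spotted on filter and counted by scintillation. Residual activity is the mean ± SD of two independent experiments.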

Influenza A virus [15] = assay: Antiviral activity against Influenza A Puerto Rico/8/34/H1N1 infected in human A549 cells assessed as reduction in viral protein expression at 20 uM treated for 24 hrs post viral adsorption followed by staining with anti-Flu antibody observed at 24 hrs post infection by In-cell western assay; type: functional, organism-based; settings: A/Puerto Rico/8/1934(H1N1)
Influenza A virus [16] = assay: Antiviral activity against Influenza A Puerto Rico/8/34/H1N1 infected in human A549 cells assessed as reduction in viral protein expression at 20 uM treated for 2 to 6 hrs post infection and measured following infection of MDCK cells with supernatant for 24 hrs by time-of-addition assay; type: functional, organism-based; settings: A/Puerto Rico/8/1934(H1N1), time 2-6 hrs
[17] = Selectivity index, ratio of CC50 for human Huh-7 cells to IC50 for Dengue virus serotype 2 New Guinea C infected in pre-seeded Huh-7 cells assessed as inhibition of viral replication incubated for 72 hrs by immunodetection based plaque reduction assay; type: toxicity, cell-based; settings: read-out: Selectivity Index
[18] = Inhibition of Dengue virus 2 […] RNA dependent RNA polymerase incubated for 10 mins by picogreen staining based fluorescent analysis (Rvb= 0.27+/-0.03 uM); parameters: species or system dengue virus type 2
Influenza A virus [19] = assay: Antiviral activity against Influenza A Puerto Rico/8/34/H1N1 infected in human A549 cells assessed as reduction in viral protein expression at 20 uM treated for 1 hr during viral adsorption followed by staining with anti-Flu antibody observed at 24 hrs post infection by In-cell western assay; type: functional, organism-based; settings: A/Puerto Rico/8/1934(H1N1)
[20] = Selectivity index, ratio of CC50 for human Caco-2 cells infected with SARS-COV-2 to IC50 of SARS-COV 2 infected in human Caco-2 cells; type: toxicity, cell-based; settings: read-out: Selectivity Index
Huh-7 = assay: Effect on formation of DENV replication complex in human Huh-7 cells assessed as reduction in expression of NS3 at 50 uM measured after 8 to 24 hrs by DAPI staining based confocal microscopy analysis; type: functional, cell-based; settings: time 8-24 hrs
Outline: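 Huh-7 cells (1 × 10⁴) on coverslips infected with DENV-2 (MOI 0.05), treated (100 or 50 μM as listed), fixed in 4% paraformaldehyde at 8, 12, 16, 24 h; anti-NS3/anti-NS5 with Alexa 488/568 secondaries, DAPI; confocal, 5 random fields at 40×; % positive cells; 2-way ANOVA with Dunnett.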

MDCK = assay: Cytotoxicity against MDCK cells assessed as reduction in cell viability measured after 24 hrs by MTT assay; type: cell-based, Canis lupus familiaris; settings: dog, mdck, 24 h

FC(F)(F)c1cccc(Nc2nc(NCCOc3ccccc3)nc3[nH]cnc23)c1
Activity (Influenza A virus [1]): Active
Activity (Influenza A virus [2]): Active
activity at 10 min, 5 µM [3]: 70%
pIC50 (Zika virus): 6.30
activity at 10 min, 5 µM [4]: > 98%
CC50 (Calu-3): 120 µM
CC50 (Caco-2): 81.3 µM
Activity (Influenza A virus [5]): inactive
selectivity ratio at 72 h [6]: 182
CC50 [7]: 200 µM
Activity (Influenza A virus [8]): Active
IC50 (dengue virus type 2): Not Active
selectivity ratio at 72 h [9]: 400
Activity [10]: Toxic
Activity (Influenza A virus [11]): Active
pIC50 [12]: 4.89
CC50 [13]: 200 µM
activity at 10 min, 5 µM [14]: 66%
Activity (Influenza A virus [15]): Active
Activity (Influenza A virus [16]): Active
selectivity ratio at 72 h [17]: 222
pIC50 [18]: 4.68
Activity (Influenza A virus [19]): Active
selectivity ratio [20]: 14
Activity (Huh-7): Active
CC50 (MDCK): 77 µM

From ChEMBL document CHEMBL4842338, “System-oriented optimization of multi-target 2,6-diaminopurine derivatives: Easily accessible broad-spectrum antivirals active against flaviviruses, influenza virus and SARS-CoV-2” (Eur J Med Chem, 2021)
